Legend:
[1] = molecular target: Metabotropic glutamate receptor 5 (Rattus norvegicus, UniProt P31424); experiment: Displacement of […] from mGluR5 in rat brain membrane; format: cell membranes
Procedure, shortened: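 Competition binding against [³H]MPEPy in rat whole-brain membranes (minus cerebellum and brainstem), homogenized in 50 mM Tris-HCl/saline pH 7.5, pelleted at 39 800 g. Membranes 5 mg/800 µL final. Competitor from 10 mM ethanol stock, final 0.01 nM to 1 mM. Incubated 1 h at 22 °C, filtered on PEI-soaked GF/B, washed with cold saline, scintillation counted. Three determinations.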

[2] = Stability in phosphate buffered saline at pH 7.4 after 71 mins; format: physicochemical; settings: buffer, pH 7.4, 71 min
Procedure, shortened: (§1)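 The radioligand was dissolved in water, sampled at 34, 48 and 159 min, and analyzed at once by reverse-phase radio-HPLC (Novapak C-18, MeOH–H2O–Et3N 70:30:0.1, 2.0 mL/min). A second solution in 0.9% saline containing 0.15 mM phosphoric acid was sampled at 54 and 71 min and analyzed the same way.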

Plasma = experiment: Stability in rhesus monkey plasma at 5 uCi after 168 mins; format: ADME, cell-free, Macaca mulatta; settings: 2.8 h
Procedure, shortened: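 Plasma was obtained by spinning whole monkey blood at 1800 g for 5 min. Plasma (1.0 mL) was incubated with 5 μCi radioligand at room temperature for 168 min, and a sample was analyzed by reverse-phase radio-HPLC.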

[3] = Stability in human whole blood at 2 uCi; format: ADME, tissue-based; settings: read-out: Stability
Procedure, shortened: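 Radioligand (2 μCi) was added to human whole blood (2.0 mL) at 23 °C and sampled at 10-90 min. Each sample was mixed with acetonitrile spiked with carrier and with KF (0.5 M), counted and centrifuged at 10 000 g for 1 min. The supernatant was analyzed by radio-HPLC.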

[4] = Stability in aqueous solution after 159 mins; format: physicochemical; settings: buffer, 2.65 h; procedure, shortened: as §1
[5] = Stability in rhesus monkey brain at 100 uCi in 37 degC after 90 mins; format: ADME, tissue-based, Macaca mulatta
Procedure, shortened: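 Monkey brain tissue (3.34 g, stored at -70 °C for 1 year) was homogenized on ice with about 100 μCi radioligand, incubated at 37 °C and sampled at 5-90 min. Samples were taken into acetonitrile spiked with carrier plus 0.5 M KF, counted and centrifuged at 10 000 g for 1 min. Supernatants went to HPLC, and pellets were counted to give recovery.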

[6] = Stability in human brain at 50 uCi in 37 degC after 3 hrs; format: ADME, tissue-based
Procedure, shortened: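 Human brain tissue (1.76 g) was homogenized in ice-cold saline (3 mL), then mixed with about 50 μCi radioligand in ethanol–water 1:1. The mixture was incubated at 37 °C and sampled at 5-180 min. Samples were taken into carrier-spiked acetonitrile plus 0.5 M KF, counted and centrifuged at 10 000 g. Supernatants went to HPLC, and pellets were counted to give recovery.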

Brain = experiment: Drug uptake in rhesus monkey brain at 4 mCi, iv; format: ADME, organism-based, Macaca mulatta; settings: in vivo
Procedure, shortened: (§2)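 Anesthetized rhesus monkey (~10 kg; ketamine, propofol, isoflurane) given [18F] radioligand 4.0 mCi i.v. Imaged on HRRT with attenuation and scatter correction. Regional time–activity curves from MRI-coregistered regions of interest, expressed as %SUV (normalized for injected activity and body weight). Hippocampal uptake averaged over 60–120 min.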

Hippocampus [7] = experiment: Drug uptake in rhesus monkey hippocampus at 4 mCi, iv after 60 to 120 mins; format: ADME, organism-based, Macaca mulatta; settings: in vivo; procedure, shortened: as §2
Hippocampus [8] = experiment: Drug uptake in rhesus monkey hippocampus at 4 mCi, iv in presence of 6-methyl-2-(phenylethynyl)-pyridine after 60 to 120 mins; format: ADME, organism-based, Macaca mulatta; settings: in vivo
Procedure, shortened: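 Same rhesus monkey on a separate day, given blocker 5 mg/kg i.v. in saline with 10% ethanol 15 min before [18F] radioligand (3.8 mCi i.v.). HRRT PET. Regional uptake expressed as %SUV from MRI-coregistered regions of interest, averaged over 60–120 min.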

Striatum [9] = experiment: Drug uptake in rhesus monkey striatum at 4 mCi, iv after 60 to 120 mins; format: ADME, organism-based, Macaca mulatta; settings: in vivo
Procedure, shortened: (§3)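 Rhesus monkey (~10 kg) anesthetized with ketamine (10 mg/kg, i.m.) and propofol (5 mg/kg, i.v.), then isoflurane 1.0-4.0% in oxygen; body temperature 37-37.5 °C. Radioligand given i.v. and imaged on HRRT PET with attenuation and scatter correction. For blockade, MPEP/MTEP (5 mg/kg, i.v., in saline with 10% ethanol) given 15 min before tracer in the same monkey. Striatal ROI expressed as %SUV (normalized to injected activity and body weight) over 60-120 min.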

Striatum [10] = experiment: Drug uptake in rhesus monkey striatum at 4 mCi, iv in presence of 6-methyl-2-(phenylethynyl)-pyridine after 60 to 120 mins; format: ADME, organism-based, Macaca mulatta; settings: in vivo; procedure, shortened: as §3
Blood = experiment: Biodistribution in rhesus monkey blood at 4 mCi, iv after180 mins; format: ADME, organism-based, Macaca mulatta; settings: in vivo, 3 h
Procedure, shortened: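 Anesthetized rhesus monkey given [18F] radioligand i.v. Heparinized blood drawn at 1 min intervals to 5 min, then at 10, 25, 40, 60, 90, 120 and 180 min, and kept on ice. Centrifuged 1800 g for 1.5 min. Plasma and cells γ-counted to give the partition of radioactivity into the cellular fraction.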

Metabotropic glutamate receptor 5, sequence (P31424 whole entry): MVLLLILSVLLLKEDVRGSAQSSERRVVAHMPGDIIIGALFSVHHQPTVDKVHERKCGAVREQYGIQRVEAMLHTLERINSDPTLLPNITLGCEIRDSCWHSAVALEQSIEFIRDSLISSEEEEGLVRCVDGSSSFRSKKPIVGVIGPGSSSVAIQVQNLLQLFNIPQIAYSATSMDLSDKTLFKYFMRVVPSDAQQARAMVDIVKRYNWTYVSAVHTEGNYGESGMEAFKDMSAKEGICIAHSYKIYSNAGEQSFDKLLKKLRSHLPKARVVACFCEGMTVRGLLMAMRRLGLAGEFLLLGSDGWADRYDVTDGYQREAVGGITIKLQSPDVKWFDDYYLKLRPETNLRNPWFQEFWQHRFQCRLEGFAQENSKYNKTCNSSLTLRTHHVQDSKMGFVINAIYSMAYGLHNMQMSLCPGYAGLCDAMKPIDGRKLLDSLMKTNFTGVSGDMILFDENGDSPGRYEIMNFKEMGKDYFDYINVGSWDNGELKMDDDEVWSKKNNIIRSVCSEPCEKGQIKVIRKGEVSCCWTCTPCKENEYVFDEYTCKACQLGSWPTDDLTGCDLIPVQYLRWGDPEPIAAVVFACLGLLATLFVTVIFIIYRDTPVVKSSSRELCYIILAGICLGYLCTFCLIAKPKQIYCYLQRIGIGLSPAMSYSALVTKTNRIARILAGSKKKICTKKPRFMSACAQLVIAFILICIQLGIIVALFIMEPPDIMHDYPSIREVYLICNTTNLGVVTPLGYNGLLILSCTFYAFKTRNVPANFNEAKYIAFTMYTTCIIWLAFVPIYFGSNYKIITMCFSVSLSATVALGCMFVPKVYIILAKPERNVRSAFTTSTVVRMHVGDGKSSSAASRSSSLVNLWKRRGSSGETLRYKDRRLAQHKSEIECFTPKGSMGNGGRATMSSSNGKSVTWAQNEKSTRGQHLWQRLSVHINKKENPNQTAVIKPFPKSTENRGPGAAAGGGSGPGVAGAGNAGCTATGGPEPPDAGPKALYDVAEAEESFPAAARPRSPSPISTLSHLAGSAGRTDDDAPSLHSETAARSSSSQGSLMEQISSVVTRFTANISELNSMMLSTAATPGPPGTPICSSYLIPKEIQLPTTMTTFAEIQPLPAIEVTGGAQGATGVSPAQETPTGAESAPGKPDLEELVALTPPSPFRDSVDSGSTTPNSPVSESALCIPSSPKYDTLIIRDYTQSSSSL

SMILES	IC50 [1] [nM]	Stability [2]	Stability (Plasma)	remaining at 2 uCi [3] [%]	Stability [4]	remaining at 1.5 h, 100 uCi [5] [%]	remaining at 3 h, 50 uCi [6] [%]	Drug uptake (Brain) [%]	Drug uptake (Hippocampus [7]) [%]	Drug uptake (Hippocampus [8]) [%]	Drug uptake (Striatum [9]) [%]	Drug uptake (Striatum [10]) [%]	Drug uptake (Blood) [%]
FCc1nc(C#Cc2cccc(F)c2)cs1	0.48	–	–	–	–	–	–	–	–	–	–	–	–
N#Cc1cc(F)cc(C#Cc2csc(C[18F])n2)c1	–	Stable	Stable	> 98	Stable	98.2	98.6	450	500	200	500	200	33.9
N#Cc1cncc(C#Cc2csc(CF)n2)c1	0.23	–	–	–	–	–	–	–	–	–	–	–	–

— ChEMBL document CHEMBL1145430, “Synthesis and simple 18F-labeling of 3-fluoro-5-(2-(2-(fluoromethyl)thiazol-4-yl)ethynyl)benzonitrile as a high affinity radioligand for imaging monkey brain metabotropic glutamate subtype-5 receptors with positron emission tomography” (J Med Chem, 2007)
